Measurements as given in ChEMBL document CHEMBL1130425, “An orally bioavailable pyrrolinone inhibitor of HIV-1 protease: computational analysis and X-ray crystal structure of the enzyme complex” (J Med Chem, 1997).

What was measured:
[1] = target: Human immunodeficiency virus type 1 protease (Human immunodeficiency virus 1, UniProt Q72874); experiment: Inhibition of HIV-1 protease
[2] = target: Human immunodeficiency virus type 1 protease (Human immunodeficiency virus 1) (UniProt Q72874); experiment: Cellular antiviral activity against HIV-1 Protease
[3] = Ratio of CIC95 to IC50 values
Method in brief: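 Ratio computed by dividing the cellular antiviral CIC95 by the IC50 from the purified HIV-1 protease inhibition assay, both in nM.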

Row | SMILES | IC50 [1] | IC95 [2] | Ratio [3]
1 | CC(C)(C)OC(=O)N[C@@H](Cc1ccccc1)[C@@H](O)C[C@]1(Cc2ccccc2)N=CC(C2c3ccccc3C[C@H]2O)=C1O (some centres undefined) | 11.9 nM | 800 nM | 
2 | O=C(N[C@@H](Cc1ccccc1)[C@@H](O)C[C@]1(Cc2ccccc2)N=CC(C2c3ccccc3C[C@H]2O)=C1O)O[C@H]1CCOC1 (some centres undefined) | 2 nM | 100 nM | 
3 | CC(C)(C)OC(=O)N[C@@H](Cc1ccccc1)[C@@H](O)C[C@]1(Cc2ccc(O)cc2)N=CC(C2c3ccccc3C[C@H]2O)=C1O (some centres undefined) | 6 nM |  | 
4 | CC(C)C[C@H](NC(=O)[C@H](Cc1ccccc1)C[C@H](O)[C@H](Cc1ccccc1)NC(=O)OC(C)(C)C)C(=O)N[C@@H](Cc1ccccc1)C(N)=O |  |  | 10000
5 | CC(C)(C)OC(=O)N[C@@H](Cc1ccccc1)[C@@H](O)C[C@@](C)(Cc1ccccc1)C(=O)NC1c2ccccc2C[C@H]1O (single isomer, unassigned) | 7 nM |  | 
6 | CC(C)(C)OC(=O)N[C@@H](Cc1ccccc1)[C@@H](O)CC1(Cc2ccccc2)CCN(C2c3ccccc3C[C@H]2O)C1=O (single isomer, unassigned) | 86 nM |  | 
7 | O=C(N[C@@H](Cc1ccccc1)[C@@H](O)C[C@@H](Cc1ccccc1)C(=O)NC1c2ccccc2C[C@H]1O)OC1CCOC1 (single isomer, unassigned) | 0.03 nM | 3 nM | 100
8 | CN(C(=O)[C@H](Cc1ccccc1)C[C@H](O)[C@H](Cc1ccccc1)NC(=O)OC(C)(C)C)C1c2ccccc2C[C@H]1O (single isomer, unassigned) | 186 nM |  | 
9 | CC(C)(C)NC(=O)[C@@H]1CN(Cc2cccnc2)CCN1C[C@@H](O)C[C@@H](Cc1ccccc1)C(=O)NC1c2ccccc2C[C@H]1O (single isomer, unassigned) |  | 25 nM | 
10 | CC(C)(C)OC(=O)N[C@@H](Cc1ccccc1)[C@@H](O)C[C@@H](Cc1ccccc1)C(=O)NC1c2ccccc2C[C@H]1O (single isomer, unassigned) |  |  | 1330
